What was measured:
[1] = biological target: Cruzipain (Trypanosoma cruzi, UniProt P25779); test: Inhibitory activity against Trypanosoma cruzi cathepsin L-like protease (cruzain) was determined using purified recombinant protein
Outline: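 Purified recombinant cruzain (1 nM) preincubated 5 min at room temperature with inhibitor (20-50000 nM; seven concentrations) in 100 mM sodium acetate, 5 mM DTT, pH 5.50. DMSO 0.7% in assay. IC50 read graphically from linear portion of inhibition vs log[I], at least two points in linear range.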

[2] = tested on: Trypanosoma cruzi; test: Trypanocidal activity in infected host cells; assay type: functional
Outline: (§1)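 Irradiated (5000 rad) J774 macrophages were plated 24 h before infection with ~10^6 T. cruzi Y-strain trypomastigotes per well; the trypomastigotes came from BESM cell culture supernatants. Parasites were removed at 2 h, then compound was given at 10 μM (stocks 10 mM in DMSO) in RPMI-1640 with FCS at 37 °C, 5% CO2, refreshed every 48 h. DMSO blank served as control. Cultures were followed by phase microscopy for up to […], scoring intracellular cycle duration and host-cell survival and toxicity.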

[3] = tested on: Trypanosoma cruzi; test: Tested for the trypanocidal property against infected host cells (Trypanosoma cruzi) using a cell culture assay; assay type: functional; outline: as §1
[4] = tested on: Trypanosoma cruzi; test: Tested for the trypanocidal property against infected host cells (Trypanosoma cruzi) using a cell culture assay.; assay type: functional; outline: as §1

Sequence of Cruzipain (P25779 whole entry): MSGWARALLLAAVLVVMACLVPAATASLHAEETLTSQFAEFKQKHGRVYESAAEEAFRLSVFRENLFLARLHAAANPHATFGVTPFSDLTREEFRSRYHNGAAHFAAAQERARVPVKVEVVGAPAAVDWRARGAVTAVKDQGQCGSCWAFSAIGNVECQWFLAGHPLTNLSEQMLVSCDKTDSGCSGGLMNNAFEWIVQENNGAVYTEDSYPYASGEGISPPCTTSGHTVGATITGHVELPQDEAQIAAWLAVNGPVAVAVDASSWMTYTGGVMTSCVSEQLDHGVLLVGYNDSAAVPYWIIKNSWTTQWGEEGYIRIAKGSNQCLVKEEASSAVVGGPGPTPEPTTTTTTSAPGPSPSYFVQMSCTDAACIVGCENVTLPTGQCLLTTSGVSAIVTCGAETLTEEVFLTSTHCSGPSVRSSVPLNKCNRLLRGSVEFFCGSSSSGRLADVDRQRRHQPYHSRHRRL

Row | IC50 [1] [nM] | SMILES | further results
1 | 560 | N/C(S)=N/N=C/c1cc(Cl)cc(Cl)c1 | 
2 | > 10000 | S=C(NCc1ccco1)N1CCC(c2cccc(Br)c2)=N1 | 
3 | 1700 | FC(F)(F)c1cccc(NC(=S)N2CCC(c3cccc(Cl)c3)=N2)c1 | 
4 | > 10000 | S=C(Nc1ccccc1)N1CCC(c2cccc(Br)c2)=N1 | 
5 | > 10000 | C/C(=N\NC(N)=O)c1ccc(Cl)c(Cl)c1 | 
6 | 1900 | C/C(=N\N=C(\N)S)c1ccc(Cl)s1 | 
7 | > 10000 | C/C(=N\N=C(\N)S)c1ccc(N2CCOCC2)cc1 | 
8 | > 10000 | N=C(S)N/N=C/c1ccccc1C(F)(F)F | 
9 | > 10000 | CC/C(=N\NC(N)=O)c1ccc(Cl)c(Cl)c1 | 
10 | > 10000 | COc1cccc(/C(C)=N/N=C(/N)S)c1 | 
11 | > 10000 | C/C(=N\NC(N)=O)c1cccc(Br)c1 | 
12 | > 10000 | CN(C)c1ccc(/C=N/N=C(/N)S)c2ccccc12 | 
13 | > 10000 | CC/N=C(\S)N/N=C(\CC)c1cccc(Br)c1 | 
14 | > 10000 | CC(C)/N=C(\S)N1CCC(c2cccc(Br)c2)=N1 | 
15 | > 10000 | CC/C(=N\N=C(/S)Nc1ccccc1)c1cccc(Br)c1 | 
16 | > 10000 | C/C(=N\N=C(\N)S)c1ccccc1Cl | 
17 | 280 | NC(=S)N/N=C/c1ccc(-c2ccc(Br)cc2)o1 | 
18 | > 10000 | CC/C(=N\NC(N)=O)c1cccc(Cl)c1 | 
19 | > 10000 | CC/C(=N\N=C(/S)NCc1ccco1)c1cccc(Br)c1 | 
20 | > 10000 | CC/C(=N\N=C(\N)S)c1cccc(F)c1 | 
21 | > 10000 | CC/C(=N\N=C(\N)S)c1ccc(Cl)cc1 | 
22 | 480 | N=C(S)N/N=C/c1cccc(C(F)(F)F)c1 | 
23 | > 10000 | N/C(S)=N/N=C/c1cc(C#Cc2ccccc2)cs1 | 

Row | IC50 [1] [nM] | SMILES | further results
24 | 460 | N/C(S)=N/N=C/c1ccc(Cl)c(Cl)c1 | 
25 | 7000 | Cn1nc(C(F)(F)F)cc1-c1ccc(/C=N/N=C(/N)S)s1 | 
26 | 3900 | C/C(=N\N=C(\N)S)c1ccccc1Br | 
27 | 140 | N/C(S)=N/N=C/c1ccc(-c2cccc(Cl)c2)o1 | 
28 | > 10000 | CC/C(=N\N=C(\N)S)c1ccc(Cl)cc1Cl | 
29 | > 10000 | C/C(=N\NC(N)=O)c1cccc(Cl)c1 | 
30 | > 10000 | C/N=C(\S)N1CCC(c2cccc(Br)c2)=N1 | 
31 | > 10000 | CC/C(=N\N=C(\N)S)c1ccccc1 | 
32 | > 10000 | CC/N=C(\S)N1CCC(c2cccc(Br)c2)=N1 | 
33 | > 10000 | NC(=O)N/N=C/c1ccc(-c2ccc(Br)cc2)o1 | 
34 | > 10000 | CC/C(=N\NC(N)=O)c1cccc(Br)c1 | 
35 | 3800 | C/C(=N\N=C(\N)S)c1ccc(Br)s1 | 
36 | > 10000 | CC/C(=N\N=C(\N)S)c1ccc(Br)cc1 | 
37 | > 10000 | N/C(S)=N/N=C/c1cccc(Cl)c1Cl | 
38 | 2800 | N/C(S)=N/N=C/c1cccn1S(=O)(=O)c1ccccc1 | 
39 | > 10000 | FC(F)(F)c1ccc(NC(=S)N2CCC(c3cccc(Br)c3)=N2)cc1 | 
40 | > 10000 | NC(=O)N/N=C/c1ccc(-c2cccc(Cl)c2)o1 | 
41 | > 10000 | CC/C(=N\N=C(/S)NC(C)C)c1cccc(Br)c1 | 
42 | > 10000 | CC/C(=N\N=C(\N)S)c1ccc(OC)cc1 | 
43 | > 10000 | NC(=O)N/N=C/c1ccc(-c2ccc(Cl)cc2)o1 | 
44 | > 10000 | CC/C(=N\N=C(/S)NC)c1cccc(Br)c1 | 
45 | > 10000 | CC/C(=N\N=C(\N)S)c1ccc2cc(OC)ccc2c1 | 

Continued, molecule first:

Row | SMILES | IC50 [1] [nM] | further results
46 | N=C(S)N/N=C/c1cc(C(F)(F)F)cc(C(F)(F)F)c1 | 320 | 
47 | CCCCCCNC(=S)N1CCC(c2cccc(Br)c2)=N1 | 1400 | 
48 | CC1CN(C(=N)S)N=C1c1cccc(Cl)c1 (stereo not drawn) | 230 | Cell survived [2]: >41 days
49 | COc1ccccc1-c1ccc(/C=N/N=C(/N)S)o1 | 280 | Cell survived [3]: 8 days
50 | CC/C(=N\N=C(/S)Nc1ccc(C(F)(F)F)cc1)c1cccc(Br)c1 (stereo in doubt; 5c) | 1600 | Cell survived [2]: 5 days
51 | S=C(Nc1cccc(Cl)c1)N1CCC(c2cccc(Br)c2)=N1 | 1000 | Cell survived [2]: 5 days
52 | CC/C(=N\N=C(/S)NCCN1CCNCC1)c1cccc(Br)c1 | > 10000 | 
53 | N/C(S)=N/N=C/c1ccc(-c2ccc(Cl)cc2)o1 | 300 | Cell survived [3]: 15 days
54 | CC/C(=N\NC(N)=O)c1cccc(C(F)(F)F)c1 | > 10000 | 
55 | CCC(NNC(N)=S)c1cccc(Br)c1 (stereo not drawn) | > 10000 | 
56 | NC(=S)N1CCC(c2ccc(Cl)c(Cl)c2)=N1 | 60 | Cell survived [2]: >41 days
57 | CC1CN(C(=N)S)N=C1c1cccc(Br)c1 (stereo not drawn) |  | Cell survived [2]: >22 days
58 | C/C(=N\N=C(\N)S)c1cccc(C(F)(F)F)c1 | 170 | Cell survived [2]: 15 days
59 | CC/C(=N\N=C(/S)Nc1ccc(C(F)(F)F)cc1)c1cccc(Br)c1 (stereo in doubt) | > 10000 | 
60 | CC/C(=N\N=C(\N)S)c1cccc(Cl)c1 | 220 | Cell survived [4]: 22 days
61 | CC1CN(C(=N)S)N=C1c1cccc(C(F)(F)F)c1 (stereo not drawn) | 40 | Cell survived [2]: >41 days
62 | CC/C(=N\N=C(\N)S)c1cc(C(F)(F)F)cc(C(F)(F)F)c1 | 20 | Cell survived [2]: 20 days

Row | SMILES | IC50 [1] [nM] | further results
63 | CC/C(=N\NC(N)=O)c1cc(C(F)(F)F)cc(C(F)(F)F)c1 | > 10000 | 
64 | NC(=S)N1CCC(c2cccc(Br)c2)=N1 | 200 | Cell survived [2]: 5 days
65 | C/C(=N\NC(N)=O)c1cccc(C(F)(F)F)c1 | > 10000 | 
66 | COc1ccc2ccccc2c1/C=N/N=C(/N)S | 560 | Cell survived [4]: 5 days
67 | CC1CN(C(=N)S)N=C1c1ccc(Cl)c(Cl)c1 (stereo not drawn) | 70 | Cell survived [2]: 15 days
68 | COc1ccc(/C=N/NC(N)=S)cc1O | > 10000 | 
69 | S=C(NCCN1CCOCC1)N1CCC(c2cccc(Br)c2)=N1 | > 10000 | 
70 | CC/C(=N\N=C(\N)S)c1ccc(Cl)c(Cl)c1 | 20 | Cell survived [2]: 9 days
71 | C/C(=N\N=C(\N)S)c1cccc(Br)c1 |  | Cell survived [2]: 22 days
72 | N/C(S)=N/N=C/c1cccc(Br)c1 | 1300 | Cell survived [2]: 8 days
73 | C/C(=N\N=C(\N)S)c1ccc(Cl)c(Cl)c1 | 50 | Cell survived [2]: >41 days
74 | CC/C(=N\N=C(\N)S)c1cccc(Br)c1 |  | Cell survived [4]: >46 days
75 | NC(=S)N1CCC(c2cccc(Cl)c2)=N1 | 270 | Cell survived [2]: 5 days
76 | CC/C(=N\N=C(\N)S)c1cccc(C(F)(F)F)c1 | 50 | Cell survived [4]: >41 days
77 | C/C(=N\N=C(\N)S)c1cc(C(F)(F)F)cc(C(F)(F)F)c1 | 60 | Cell survived [2]: 7 days
78 | N=C(S)N1CCC(c2cccc(C(F)(F)F)c2)=N1 | 80 | Cell survived [2]: 5 days

Source: ChEMBL document CHEMBL1135476, “Synthesis and structure-activity relationship study of potent trypanocidal thio semicarbazone inhibitors of the trypanosomal cysteine protease cruzain” (J Med Chem, 2002)
